From ChEMBL document CHEMBL3853361 (ACS Med Chem Lett, 2016)
Each block holds one compound with its values, some of them ahead of it. The source made the active and inactive calls. No cut-off for these calls is given here.

How the values were obtained:
SK-MEL-28 [1] = assay: Cytostatic activity in human SK-MEL-28 cells harboring BRAF V600E mutant at 10 and 30000 nM measured after 48 hrs resazurin assay
[2] = Drug level in DMEM treated with dabrafenib at 200 uM measured after irradiation of 226 W/m2 UV-light for 5 mins by HPLC analysis; format: physicochemical
SK-MEL-28 [3] = assay: Growth inhibition of human SK-MEL-28 cells harboring BRAF V600E mutant preincubated for 1 hr followed by irradiation of 1.13 kW/m2 UV-light for 5 mins measured after 48 hrs resazurin assay; format: functional, cell-based
Method in brief: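 SKMEL28 cells incubated 1 h with compound, then irradiated at 365 nm (1.13 kW/m2) for 5 min; growth measured 48 h after compound addition. GI50, TGI and LC50 taken from dose–response curves; n = 4, standard deviation shown.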

[4] = Photostability of the compound in DMSO assessed as photolysis at 200 uM measured after irradiation of 1130 W/m2 UV-light for 15 mins by HPLC analysis; format: physicochemical; conditions: 0.25 h
[5] = biological target: Serine/threonine-protein kinase B-raf (Homo sapiens, UniProt P15056, V600E); assay: Inhibition of recombinant human N-terminal GST-6His tagged BRAF V600E mutant (417 to 766 residues) expressed in baculovirus infected Sf9 cells preincubated with substrate followed by protein and ATP addition measured after 60 mins by scintillation counter method
Serine/threonine-protein kinase B-raf, sequence (P15056 2-766 V600E limits assumed): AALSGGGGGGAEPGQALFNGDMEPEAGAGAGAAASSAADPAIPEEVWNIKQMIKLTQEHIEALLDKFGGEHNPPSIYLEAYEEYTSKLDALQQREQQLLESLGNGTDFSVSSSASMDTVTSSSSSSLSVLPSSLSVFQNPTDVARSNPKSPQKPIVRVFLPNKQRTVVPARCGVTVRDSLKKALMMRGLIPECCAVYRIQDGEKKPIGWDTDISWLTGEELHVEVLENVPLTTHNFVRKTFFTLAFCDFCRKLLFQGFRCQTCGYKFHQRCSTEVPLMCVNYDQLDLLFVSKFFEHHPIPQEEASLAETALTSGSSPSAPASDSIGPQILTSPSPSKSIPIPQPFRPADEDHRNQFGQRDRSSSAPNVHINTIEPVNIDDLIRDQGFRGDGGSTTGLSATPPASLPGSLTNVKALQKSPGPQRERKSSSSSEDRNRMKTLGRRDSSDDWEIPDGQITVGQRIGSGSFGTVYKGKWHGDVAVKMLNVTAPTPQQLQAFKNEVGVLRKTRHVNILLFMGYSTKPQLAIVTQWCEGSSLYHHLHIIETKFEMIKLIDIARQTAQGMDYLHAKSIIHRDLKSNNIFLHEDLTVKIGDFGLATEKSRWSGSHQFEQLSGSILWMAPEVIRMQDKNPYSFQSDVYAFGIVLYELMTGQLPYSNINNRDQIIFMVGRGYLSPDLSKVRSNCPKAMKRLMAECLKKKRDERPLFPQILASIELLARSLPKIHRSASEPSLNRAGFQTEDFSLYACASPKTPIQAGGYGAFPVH

SK-MEL-28 [6] = assay: Cytotoxicity against human SK-MEL-28 cells harboring BRAF V600E mutant at >30000 nM measured after 48 hrs by resazurin assay
[7] = Drug level in DPBS treated with dabrafenib at 200 uM measured after irradiation of 1130 W/m2 UV-light for 15 mins by HPLC analysis; format: physicochemical; conditions: 0.25 h
[8] = Drug level in human SK-MEL-28 cells treated with dabrafenib at 100 uM followed by UV-light irradiation by DAPI-staining based fluorescence microscopic analysis; format: ADME, cell-based; conditions: sk-mel-28, 100 µM
Method in brief: (§1)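 Fluorescence microscopy of SKMEL28 cells seeded in wells. Cells incubated with parent drug, then exposed to rising doses of 365 nm UV; green autofluorescence of the photoproduct imaged at 10× per well. Nuclei counterstained with 1 µg/mL DAPI. Controls: cells without compound given the highest UV dose.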

[9] = Drug level assessed as compound formation in DMEM using 200 uM dabrafenib measured after daylight exposure for 1 day by HPLC analysis; format: physicochemical; conditions: 24 h
[10] = Drug uptake in nucleus of human SK-MEL-28 cells at 100 uM by DAPI-staining based fluorescence microscopic analysis; format: ADME, cell-based; conditions: sk-mel-28, 100 µM
Method in brief: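 SKMEL28 cells incubated with compound at 100 µM and imaged for green autofluorescence by fluorescence microscopy at 60×. Nuclei counterstained with 1 µg/mL DAPI.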

[11] = Drug level assessed as compound formation in DMSO using 200 uM dabrafenib measured after daylight exposure for 1 day by HPLC analysis; format: physicochemical; conditions: 24 h
[12] = Drug level in DMEM treated with dabrafenib at 200 uM measured after irradiation of 1130 W/m2 UV-light for 15 mins by HPLC analysis; format: physicochemical; conditions: 0.25 h
Method in brief: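 Parent drug dissolved in DMEM cell culture medium, irradiated at 1130 W/m2, then analysed by HPLC. Peak areas converted to concentrations with calibration curves (n = 4).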

[13] = Antiproliferative activity against human SK-MEL-28 cells harboring BRAF V600E mutant assessed as concentration required for total growth inhibition measured after 48 hrs resazurin assay; format: functional; conditions: SK-MEL-28, 48 h
Method in brief: (§2)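 SKMEL28 melanoma cells (BRAF V600E-dependent) exposed to a range of compound concentrations, no UV; growth measured after 48 h incubation. Dose–response curves give GI50, TGI (concentration giving total growth inhibition) and LC50; n = 4, error bars standard deviation.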

[14] = Stability of the compound in DMSO assessed as thermal decomposition at 200 uM incubated in dark for 1 day by HPLC analysis; format: physicochemical; conditions: 24 h
SK-MEL-28 [15] = assay: Growth inhibition of human SK-MEL-28 cells harboring BRAF V600E mutant measured after 48 hrs resazurin assay; format: functional, cell-based
Method in brief: as §2

[16] = Photostability of the compound in DMSO at 200 uM measured after irradiation of 226 W/m2 UV-light for 5 mins by HPLC analysis; format: physicochemical
[17] = Photostability of the compound in DMSO at 200 uM measured after daylight exposure for 1 day by HPLC analysis; format: physicochemical; conditions: 24 h
[18] = Half life of the compound in DPBS at 200 uM measured after irradiation of 1130 W/m2 UV-light for 15 mins by HPLC analysis; format: physicochemical; conditions: DPBS solution under UV irradiation
[19] = Drug metabolism in human SK-MEL-28 cells assessed as photo-induced N-(5-amino-2-tert-butyl)-11-fluorbenzol[f]thiazol-[4,5-h]-quinazolin-10-yl)-2,6-difluorbenzolsulfonamide formation at 100 uM followed by UV-light irradiation by DAPI-staining based fluorescence microscopic analysis; format: ADME, cell-based; conditions: sk-mel-28, 100 µM
Method in brief: as §1

[20] = Half life of the compound in DMSO at 200 uM measured after irradiation of 226 W/m2 UV-light for 5 mins by HPLC analysis; format: physicochemical; conditions: DMSO solution under UV irradiation
[21] = Stability of the compound in DMEM assessed as thermal decomposition at 200 uM incubated in dark for 1 day by HPLC analysis; format: physicochemical; conditions: 24 h
[22] = Half life of the compound in DMSO at 200 uM measured after irradiation of 1130 W/m2 W/m2 UV-light for 5 mins by HPLC analysis; format: physicochemical; conditions: DMSO solution under UV irradiation
[23] = Half life of the compound in DMSO at 200 uM measured after irradiation of 1130 W/m2 UV-light for 15 mins by HPLC analysis; format: physicochemical; conditions: DMSO solution under UV irradiation
[24] = Photostability of the compound in DMEM at 200 and 1100 uM measured after daylight exposure for 1 day by HPLC analysis; format: physicochemical; conditions: 24 h
SK-MEL-28 [25] = assay: Cytostatic activity in human SK-MEL-28 cells harboring BRAF V600E mutant at 1 and 30 uM measured after 48 hrs resazurin assay; format: functional, cell-based

Compound: CC(C)(C)c1nc2c(s1)c1nc(N)ncc1c1ccc(NS(=O)(=O)c3c(F)cccc3F)c(F)c12
Activity (SK-MEL-28 [1]): Active
Drug metabolism [2]: Metabolite_Detected
growth inhibition (GI) (SK-MEL-28 [3]): Active
Stability [4]: Unstable
IC50 [5]: 280 nM
Activity (SK-MEL-28 [6]): Active
Drug metabolism [7]: Metabolite_Detected
Drug metabolism [8]: Metabolite_Detected
Drug metabolism [9]: Metabolite_Detected
Drug uptake [10]: Active
Drug metabolism [11]: Metabolite_Detected
Drug metabolism [12]: Metabolite_Detected
TGI [13]: 8900 nM

Stability [14]: Stable
Stability [16]: Unstable
Stability [17]: Unstable
half-life at 200 µM [18]: 145 s
Drug metabolism [19]: Metabolite_Detected
half-life at 200 µM [20]: 65 s
Stability [21]: Stable
half-life at 200 µM [22]: 19.5 s
half-life at 200 µM [23]: 19.5 s
Stability [24]: Unstable
Compound: CC(C)(C)c1nc(-c2cccc(NS(=O)(=O)c3c(F)cccc3F)c2F)c(-c2ccnc(N)n2)s1 [DABRAFENIB]
growth inhibition (GI) (SK-MEL-28 [3]): Active
growth inhibition (GI) (SK-MEL-28 [15]): Active
Activity (SK-MEL-28 [25]): Active

Compound: CCCS(=O)(=O)Nc1ccc(F)c(C(=O)c2c[nH]c3ncc(-c4ccc(Cl)cc4)cc23)c1F [VEMURAFENIB]
growth inhibition (GI) (SK-MEL-28 [3]): Active
TGI [13]: 2000 nM
